Rev-erbA mod: modulators of human Rev-erb alpha DNA binding; P20393; Rev-erbα–FITC-DNA binding, fluorescence polarization, 90 min; activity, % at 10 µM; 370,000 compounds, 0.79% hits;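 active = activity above about 14%, limit read from the data; passing the limit was not always enough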;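 note: 0% = DMSO wells with 35 nM protein and 100% = DMSO wells with 750 nM protein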
MT1-MMP act inh: blocks activation of human MT1-MMP | 360,000 compounds, 0.061% hits | GFP/RFP ratio change, % at 20 µM | P50281 | HT1080 RFP-PRO-GFP cells, GFP/RFP ratio fluorescence, overnight; percent of plate control window, DMSO zero;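 active = GFP/RFP ratio change of at least 30% with cell ATP level not reduced by more than half and red fluorescence within 50% of control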
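Assay system: HT1080 cells carrying an RFP-PRO-GFP reporter | Dosing: Single dose of 20 µM compound, 1% DMSO final | Incubation: Cells overnight before dosing, compound overnight, 37 °C, 5% CO2 | Evaluation: GFP/RFP fluorescence ratio | Control set: DMSO and RFP-L50D-GFP cell wells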
NR2E3 ag-1: human photoreceptor-specific nuclear receptor agonism; CHO-S Gal4-NCOR/VP16-NR2E3 two-hybrid, luciferase; inhibition of corepressor binding, % at 3.98 µM; 360,000 compounds, 0.35% hits; AID 602229;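 active = inhibition above the mean of all tested compounds plus 3 SD, cut at about 70% in these data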;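 note: 0% = DMSO with NR2E3 transfected cells and 100% = cells lacking NR2E3 construct; higher means lower luciferase signal from less NR2E3 corepressor binding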
Target sequence (Q9Y5X4 whole entry, looked up, the tested form may be a part): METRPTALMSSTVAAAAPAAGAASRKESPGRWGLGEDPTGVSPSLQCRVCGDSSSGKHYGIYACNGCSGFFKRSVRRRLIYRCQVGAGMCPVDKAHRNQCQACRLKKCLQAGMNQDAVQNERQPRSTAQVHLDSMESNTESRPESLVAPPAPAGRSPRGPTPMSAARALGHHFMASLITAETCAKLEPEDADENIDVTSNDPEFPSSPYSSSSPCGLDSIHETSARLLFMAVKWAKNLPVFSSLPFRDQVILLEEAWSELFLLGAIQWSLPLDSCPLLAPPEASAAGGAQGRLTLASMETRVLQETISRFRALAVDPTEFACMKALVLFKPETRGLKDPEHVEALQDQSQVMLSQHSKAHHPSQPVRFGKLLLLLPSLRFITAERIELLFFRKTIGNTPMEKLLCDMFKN
SKN-1 inh: blocks SKN-1 activity in C. elegans; 360,000 compounds, 0.49% hits; C. elegans VP596 Pgst-4::GFP/RFP ratio, acrylamide-induced, 24 h; inhibition, % at 21.8 µM;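 active = interference check ratio from 0.5 to 1.5 plus GFP to RFP signal ratio inhibition reaching or exceeding a fixed threshold, cut at about 30% in these data, passing the limit was not always enough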
PG9 Ab binder: PG9 antibody binding by small molecule. 360,000 compounds, 0.43% hits. AID 624416. TR-FRET gp120-PG9 antibody binding. inhibition, % at 6.7 µM; in the data active = inhibition above about 8.5%
NR2E3 ag-2: NR2E3 (human) agonism | inhibition of corepressor binding, % at 4.78 µM | Q9Y5X4 | AID 2300 | GST-NR2E3/biotin-RetCOR TR-FRET, 1536-well | 320,000 compounds, 0.12% hits;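 active = percent inhibition above the cutoff of mean plus 3 SD of all tested compounds, set per screening campaign, cut at about 20% in these data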;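 note: 0% = DMSO wells and 100% = biotin wells as full block of FRET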
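System: GST-tagged NR2E3 plus biotinylated RetCOR corepressor; Amount: 1.35 nM GST-tagged NR2E3 final; Dosing: single nominal compound dose of 4.8 µM; Schedule: 5 h incubation at 4 °C; Technique: TR-FRET with europium anti-GST and streptavidin-D2, 340 nm excitation; Controls: biotin wells as high control, 0.6% DMSO wells as low control.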
NR2E3 ag confirm: confirmation of human NR2E3 agonists. shares compounds with NR2E3 ag-1. 2,300 compounds, 51% hits. inhibition, % at 3.98 µM. CHO-S mammalian two-hybrid NR2E3-NCOR, luciferase luminescence;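 active = average inhibition above a cutoff equal to the mean inhibition of all tested compounds plus one SD, cut at about 70% in these data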;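 note: 0% = DMSO in NR2E3 cells and 100% = DMSO in cells lacking NR2E3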
GAL4-VP16 luc: GAL4-VP16 reporter inhibition in NR2E3 agonist counterscreen; AID 624379; shares compounds with NR2E3 ag-1; 2,300 compounds, 29% hits; inhibition, % at 3.98 µM; CHO-S GAL4-VP16 luciferase reporter, luminescence;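 active = mean inhibition above a cutoff equal to the average over all tested compounds plus one standard deviation, cut at about 70% in these data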;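 note: luciferase from a UAS reporter driven by GAL4-VP16 transactivation; 0% = DMSO with VP16-transfected cells and 100% = DMSO with cells lacking VP16; higher means less reporter light so more repression of VP16 activity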
* = called active by the depositor. Sampled rows, rich in hits. Any-hit rate of the full collection: about 1.9%.

What do the screens show for `CC1CCCCN1C(=O)c1ccc(CNC(=O)c2cccc(Br)c2)cc1` (stereo not given)?
Rev-erbA mod: -5

Results for CCC(C)CNC(=O)c1oc(=O)c2ccccc2c1-c1ccc(C)cc1 (stereo not given) ?
Rev-erbA mod: 3

How did COCCNC(=S)N1C[C@H]2CON(C)[C@H]2C[C@H]1c1ccccc1Br do in these assays?
Rev-erbA mod: -6; PG9 Ab binder: 3

Results for COc1ccccc1OCCNS(=O)(=O)c1ccc2oc3ccccc3c2c1 ?
Rev-erbA mod: 4; MT1-MMP act inh: -1; NR2E3 ag-1: 51; SKN-1 inh: 1; PG9 Ab binder: 0; NR2E3 ag-2: 0; NR2E3 ag confirm: 62; GAL4-VP16 luc: 68

What do the screens show for `O=C(CCC(=O)N1CCN(c2ccccc2F)CC1)c1ccc(F)cc1`?
Rev-erbA mod: 1; MT1-MMP act inh: 2; NR2E3 ag-1: -30; SKN-1 inh: -6; PG9 Ab binder: 2; NR2E3 ag-2: 0

Results for CC1(c2ccc3ccccc3c2)NC(=O)N(CC(=O)N2CCN(Cc3ccccc3)CC2)C1=O (stereo not given) ?
MT1-MMP act inh: 19; NR2E3 ag-1: 64; SKN-1 inh: -8; NR2E3 ag-2: 2; NR2E3 ag confirm: 70*; GAL4-VP16 luc: 57

Results for CCC1CCCCN1C(=O)c1cc(COc2ccc3ncccc3c2)on1 (stereo not given) ?
Rev-erbA mod: 6; MT1-MMP act inh: -10; NR2E3 ag-1: 83*; SKN-1 inh: 2; PG9 Ab binder: -2; NR2E3 ag-2: -4; NR2E3 ag confirm: 96*; GAL4-VP16 luc: 87*

How did Cc1cccc(-c2nc(CSCC(=O)N3CCN(c4ccccn4)CC3)c(C)o2)c1 do in these assays?
Rev-erbA mod: -6; MT1-MMP act inh: 1; NR2E3 ag-1: 78*; SKN-1 inh: -27; PG9 Ab binder: 2; NR2E3 ag-2: -2; NR2E3 ag confirm: 81*; GAL4-VP16 luc: 56

Results for CC(=O)c1cccc(NS(=O)(=O)c2ccc(-c3cc(C)no3)s2)c1 ?
Rev-erbA mod: 2; MT1-MMP act inh: -2; NR2E3 ag-1: 96*; SKN-1 inh: -2; PG9 Ab binder: -3; NR2E3 ag-2: 5; NR2E3 ag confirm: 70*; GAL4-VP16 luc: 60

Results for Cc1ccc(C(=O)NNC(=S)NC(=O)c2ccccc2)cc1 ?
Rev-erbA mod: 4; MT1-MMP act inh: 2; NR2E3 ag-1: 23; SKN-1 inh: -10; PG9 Ab binder: -2; NR2E3 ag-2: 6

How did O=C(Nc1ccc(Nc2ccccc2)cc1)c1ccc(Cl)cc1 do in these assays?
Rev-erbA mod: 2; MT1-MMP act inh: 1; NR2E3 ag-1: -2; SKN-1 inh: 12; PG9 Ab binder: -1; NR2E3 ag-2: 1

How did COc1cccc(/C=N/Nc2ccc([N+](=O)[O-])cn2)c1O do in these assays?
Rev-erbA mod: -2; MT1-MMP act inh: 10; NR2E3 ag-1: 103*; SKN-1 inh: 15; PG9 Ab binder: 0; NR2E3 ag-2: 1; NR2E3 ag confirm: 99*; GAL4-VP16 luc: 93*

Results for O=C(CCCn1c(=S)[nH]c2cc3c(cc2c1=O)OCO3)NCCc1ccc(Cl)cc1 ?
Rev-erbA mod: 18; MT1-MMP act inh: 7; NR2E3 ag-1: 15; SKN-1 inh: 5; PG9 Ab binder: 4

What do the screens show for `CN(CCO)c1cccc2c1S(=O)(=O)N(Cc1cn(Cc3cccc(C(F)(F)F)c3)nn1)Cc1ccccc1O2`?
Rev-erbA mod: -6

How did Cc1ccccc1-c1ccc2c(c1)[C@@H]1C[C@H]3[C@@H](CN1CC2)[C@H](C)OC(C1CCCCC1)N3C (stereo not given in full) do in these assays?
Rev-erbA mod: -3; PG9 Ab binder: -1

How did O=[N+]([O-])c1ccc(O)c(C2CCCCC2)c1 do in these assays?
Rev-erbA mod: -2; MT1-MMP act inh: 4; NR2E3 ag-1: 99*; SKN-1 inh: -2; PG9 Ab binder: 0; NR2E3 ag confirm: 99*; GAL4-VP16 luc: 92*

How did COC(=O)N(C)C[C@@H]1OCc2ccccc2-c2c(n(C)c3ccccc23)C(=O)N([C@H](C)CO)C[C@@H]1C do in these assays?
Rev-erbA mod: -4; MT1-MMP act inh: -2; NR2E3 ag-1: -18; SKN-1 inh: -5; PG9 Ab binder: -1

Results for CCCN(CCC)S(=O)(=O)c1ccc(C(=O)Nc2nnc(CSC)o2)cc1 ?
Rev-erbA mod: -2; MT1-MMP act inh: -3; NR2E3 ag-1: 56; SKN-1 inh: 3; PG9 Ab binder: 0; NR2E3 ag-2: -2; NR2E3 ag confirm: 53; GAL4-VP16 luc: 23

What do the screens show for `COC(=O)[C@]12C[C@H](CC(=O)NCc3cccc4ccccc34)C(=O)N(CCC3=CCCCC3)C1=C[C@H](C(C)(C)C)O[C@@H]2C`?
Rev-erbA mod: 6; PG9 Ab binder: -2

Results for OC(c1cc(-c2ccc(C(F)(F)F)cc2)nc(C(F)(F)F)c1)C1CCCCN1 (stereo not given) ?
Rev-erbA mod: 1; MT1-MMP act inh: -19; NR2E3 ag-1: 92*; SKN-1 inh: 20; PG9 Ab binder: 0; NR2E3 ag-2: -1; NR2E3 ag confirm: 59; GAL4-VP16 luc: 48

What do the screens show for `COc1cc(CCc2ccccc2)c(C(=O)O)c(O)c1C/C=C(/C)CCC=C(C)C`?
Rev-erbA mod: 2; MT1-MMP act inh: -2; NR2E3 ag-1: 50; SKN-1 inh: 5; PG9 Ab binder: 1; NR2E3 ag confirm: 98*; GAL4-VP16 luc: 71*

What do the screens show for `COC(=O)c1cc2c(c3c4cc(OC)ccc4n(C(=O)c4ccccc4)c13)C(=O)N(C1CCCCC1)C2`?
Rev-erbA mod: -3; PG9 Ab binder: -1

How did CO[C@H]1O[C@H](CNC(=O)N(CCCl)N=O)[C@@H](O)[C@H](O)[C@H]1O do in these assays?
Rev-erbA mod: -6

Results for CC(C)c1ccc(-c2c(C#N)c(N)nc3c2CCCCC3)cc1 ?
Rev-erbA mod: 2; MT1-MMP act inh: 1; NR2E3 ag-1: -17; SKN-1 inh: -3; PG9 Ab binder: 2; NR2E3 ag-2: 3

What do the screens show for `O=C(c1ccc(Br)cn1)N1CCC(Oc2cccnc2)CC1`?
Rev-erbA mod: 0

Screens: PubChem BioAssay, several laboratories
